# Compound activity (PubChem BioAssay)
# Most compounds without a hit are left out; they make up all but 1.8% or so of the library.
# HDAC3 inh: HDAC3 deacetylase inhibitors, primary screen, biochemical, fluorescence, cell-free homogeneous | Histone deacetylase 3 (Homo sapiens), O15379 | recombinant HDAC3, fluorogenic peptide/trypsin coupled | inhibition, % at 8.3 µM | 320,000 compounds, 0.15% hits; in the data active = inhibition above about 26%, passing the limit was not always enough; inconclusive = no clear call, values can overlap the other calls
# ATG4B inh: ATG4B protease inhibitors, primary screen, biochemical, fluorescence, uHTS | Cysteine protease ATG4B (Homo sapiens), Q9Y4P1 | ATG4B cleavage of LC3-PLA2, NBD-HPC fluorescence, 1 h | inhibition, % at 8.33 µM | 340,000 compounds, 0.51% hits | AID 504462, 2011; in the data active = inhibition above about 40%
# AI-2 QS modul: Vibrio harveyi AI-2 quorum sensing modulators, primary screen, JMH597 strain, luminescence/OD600 ratio. 300,000 compounds, 0.4% hits. activity change, % at 7.5 µM. Vibrio harveyi JMH597 AI-2 luminescence/OD600 ratio, 9 h; active compounds read low; strain lacks LuxN and CqsS sensors; 0 = neutral-control median. AID 2094, 2009; in the data active = activity change below about -75%, passing the limit was not always enough; inconclusive = no clear call, values can overlap the other calls;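 note: luminescence divided by OD600 gain over 9 h not by final OD600 alone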
# A1 inh: caspase 3/7 activation in MEF A1-2A-BIM cells, primary screen, A1 inhibitor project, cell-based, luminescence, HTS; Caspase-Glo 3/7 luminescence, 3 h; percent of clofoctol response, vehicle zero; 330,000 compounds, 0.066% hits; caspase activation, % (no concentration beside the values);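 active = over half of replicate activation scores above 10%, or exactly half above 10 with the replicate mean above 10; inconclusive = replicate mean below 10 yet half the replicates above 10; inactive = over half of replicates below 10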
# LANA-H2B inh: blockers of LANA interaction with H2A/H2B – biochemical, FP readout, HTS, primary screen. 320,000 compounds, 0.6% hits. AID 2629, 2010. cell-free LANA-H2A/H2B peptide, fluorescence polarization. inhibition, % (no concentration beside the values); in the data active = inhibition mostly above about 10%, no sharp cut-off; inactive = mostly below about 6.7%
# HKDC1 inh: HKDC1 hexokinase inhibitors, primary screen, biochemical, fluorescence, uHTS. inhibition, % at 20 µM. recombinant HKDC1, G6PDH/diaphorase resazurin coupled fluorescence. 340,000 compounds, 0.16% hits. Q2TB90;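 active = inhibition above about 35% when tested at 20 µM, limit read from the data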;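 note: plate controls were DMSO wells with enzyme for no effect and DMSO wells lacking enzyme for full effect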
# Target sequence (Q2TB90 whole entry, looked up): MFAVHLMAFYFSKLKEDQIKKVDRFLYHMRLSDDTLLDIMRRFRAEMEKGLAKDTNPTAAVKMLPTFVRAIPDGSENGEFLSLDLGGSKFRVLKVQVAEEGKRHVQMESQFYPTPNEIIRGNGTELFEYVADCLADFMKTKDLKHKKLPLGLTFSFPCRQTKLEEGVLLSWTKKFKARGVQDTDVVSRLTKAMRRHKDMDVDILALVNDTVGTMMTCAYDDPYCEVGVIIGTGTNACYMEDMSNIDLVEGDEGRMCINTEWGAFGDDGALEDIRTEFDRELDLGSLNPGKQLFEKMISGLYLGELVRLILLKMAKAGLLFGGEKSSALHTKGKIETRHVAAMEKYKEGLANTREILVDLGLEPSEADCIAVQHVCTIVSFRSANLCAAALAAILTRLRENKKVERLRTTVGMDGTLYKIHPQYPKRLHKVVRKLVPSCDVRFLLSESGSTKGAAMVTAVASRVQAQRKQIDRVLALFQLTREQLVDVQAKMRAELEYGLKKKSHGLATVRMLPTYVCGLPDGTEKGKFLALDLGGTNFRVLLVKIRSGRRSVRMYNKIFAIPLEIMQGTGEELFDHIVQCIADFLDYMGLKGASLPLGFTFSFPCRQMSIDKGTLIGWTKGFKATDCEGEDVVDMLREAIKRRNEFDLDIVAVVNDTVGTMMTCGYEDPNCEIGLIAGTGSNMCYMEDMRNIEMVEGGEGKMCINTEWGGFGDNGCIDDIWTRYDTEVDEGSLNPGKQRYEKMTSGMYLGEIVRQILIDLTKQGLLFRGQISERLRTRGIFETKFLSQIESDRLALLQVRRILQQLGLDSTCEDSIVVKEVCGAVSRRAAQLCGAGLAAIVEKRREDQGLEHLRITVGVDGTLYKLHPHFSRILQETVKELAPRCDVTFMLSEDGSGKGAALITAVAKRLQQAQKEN
#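 Test system: Recombinant HKDC1 (HK5) hexokinase enzyme, produced in-house | Input: HKDC1 at 5 µg/mL | Buffer or medium: Tris pH 8.0 buffer with MgCl2, Tween-20, BSA, BME | Schedule: 90 min reaction incubation at room temperature, dark | Technique: Resazurin-to-resorufin fluorescence via G6PDH and diaphorase coupling, 525/613 nm | Controls: DMSO wells with and without enzyme mix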
# JMH597 growth: Vibrio harveyi growth inhibition, confirmation, counter-screen for AI-2 quorum sensing project, JMH597 strain, OD600 absorbance | growth inhibition, % at 7.5 µM | 750 compounds, 1% hits | shares compounds with AI-2 QS modul | 9 h; lacks LuxN and CqsS sensors;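 active = every replicate shows growth inhibition above 50%; inconclusive = at least half, but not all, replicates pass that cutoff; inactive = fewer than half of replicates pass it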
# BB721 const-QS lum: luminescence inhibition in constitutive-on V. harveyi, confirmation, counter-screen for LuxS inhibitor project, strain BB721, luminescence readout. shares compounds with AI-2 QS modul. Vibrio harveyi BB721 luminescence, 9 h. inhibition, % at 7.5 µM. 750 compounds, 95% hits;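 active = inhibition above about 80% in every replicate, not just on average, limit read from the data; inconclusive = at least half of replicates past the limit, but not all; inactive = fewer than half of replicates past the limit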
# BB721 growth: growth inhibition of V. harveyi BB721, confirmation, cytotoxicity control for AI-2 quorum sensing inhibitors, strain BB721, absorbance OD600; growth inhibition, % at 7.5 µM; shares compounds with AI-2 QS modul; AID 2728, 2010; Vibrio harveyi BB721 growth, 9 h; 750 compounds, 3% hits;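 active = every replicate shows growth inhibition above 50%; inconclusive = at least half but not all replicates above 50% inhibition; inactive = under half of replicates above 50% inhibition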
# JMH597 AI-2 mod: Vibrio harveyi AI-2 signaling luminescence modulation – JMH597 strain, confirmation; shares compounds with AI-2 QS modul; Vibrio harveyi JMH597 AI-2 quorum sensing luminescence, 9 h; luxN and CqsS knockout, AI-2 only; inhibition, % at 7.5 µM; 750 compounds, 97% hits; AID 2736, 2010;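 active = every replicate shows more than 75% inhibition of signal versus neutral control wells; inconclusive = half to three quarters of replicates exceed 75% inhibition; inactive = fewer than half of replicates exceed 75% inhibition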
# Numbers without * were called inactive; i = inactive; ? = inconclusive; nt = not tested or not shown.
SMILES,HDAC3 inh,ATG4B inh,AI-2 QS modul,A1 inh,LANA-H2B inh,HKDC1 inh,JMH597 growth,BB721 const-QS lum,BB721 growth,JMH597 AI-2 mod
CCCCNC(=O)CSc1nc(CCC)nc2ccccc12,3.9,-5.5,12.0,0.2,-1.8,-8.1,nt,nt,nt,nt
O=C(Nc1cc(-c2ccccc2)[nH]n1)c1ccc(Cl)cc1,4.3,0.7,-81.7*,-4.6,3.8,-1.6,16.2,95.6*,22.0,96.5*
CC(C)(C)c1cc(OC(=O)c2ccccc2F)ccc1O,7.1,-2.4,-85.9*,0.6,-0.8,10.4,7.6,96.8*,25.7,96.7*
O=C(CNC(=O)c1ccccc1Br)NCC(c1ccco1)N1CCCCC1 (stereo not given),nt,-1.2,nt,nt,nt,-2.9,nt,nt,nt,nt
Cc1ccc(-c2cc(NC(=O)c3ccccc3[N+](=O)[O-])n[nH]2)cc1,-0.3,22.7,-95.4*,0.1,-2.7,9.7,-2.7,97.2*,-24.5,98.4*
CC(C)(C)c1ccc(OCC(=O)N2CCN(c3ncccn3)CC2)cc1,3.8,-3.0,-85.7*,0.3,5.6,0.7,0.2,93.0*,12.0,94.6*
Clc1cccc(CSc2nc3ccncc3[nH]2)c1,-2.9,13.1,-89.1*,nt,-0.6,2.4,-38.2,96.0*,-32.8,95.9*
C[C@H](CO)N1C[C@H](C)[C@@H](CN(C)C)Oc2c(NC(=O)Cc3ccccc3)cccc2C1=O,nt,nt,nt,nt,nt,-7.8,nt,nt,nt,nt
Cc1ccnc(N2CCC(C(=O)NCc3ccc4c(c3)OCO4)CC2)n1,5.2,3.5,21.6,-1.2,1.5,4.5,nt,nt,nt,nt
CCOc1ccc(NC(=O)CN(C)C(=O)CN2C(=O)c3ccc([N+](=O)[O-])cc3C2=O)cc1OCC,nt,-4.9,nt,nt,nt,-3.8,nt,nt,nt,nt
O=C(NNC1=C(C(=O)C(F)(F)F)CCC1)c1ccccc1O,20.9,-4.0,3.0,-1.8,3.4,-17.2,nt,nt,nt,nt
Cc1ccc(S(=O)(=O)N(C)c2ccc(C(=O)N(CC(C)C)C3CCS(=O)(=O)C3)cc2)cc1 (stereo not given),5.3,-6.4,17.2,0.1,-1.3,1.2,nt,nt,nt,nt
CC(C)Nc1ncnc2c1cnn2-c1ccccc1,-6.6,-5.8,9.7,-1.4,0.0,1.5,nt,nt,nt,nt
O=C(CN1C(=O)/C(=C\c2ccco2)SC1=S)Nc1ccc(O)cc1C(=O)O,13.6,39.6,12.1,-0.6,9.2,17.2,nt,nt,nt,nt
COc1ccc(CSc2nc3ccccc3[nH]2)cc1,4.5,-6.9,-85.3*,-9.5,-20.4,2.2,21.5,91.9*,-13.7,95.8*
CSCCC1NC(=O)N(CC(=O)Nc2ccc(N3CCCCC3)cc2)C1=O (stereo not given),-6.5,-9.6,-82.4*,1.1,2.0,-3.9,-2.0,91.4*,-11.1,95.5*
N#Cc1nc(-c2ccc(Cl)cc2)oc1NCc1ccco1,-5.9,-6.4,7.1,-1.4,1.3,1.1,nt,nt,nt,nt
COC(=O)/C=C/C(=O)Nc1cccc(C(F)(F)F)c1,1.1,8.1,-89.1*,-0.5,0.1,-13.6,8.8,87.5*,34.1,87.1*
O=C(CNC(=O)c1ccncc1)N/N=C/c1ccc(Br)cc1,-4.6,-2.3,?,-0.1,-2.2,-1.3,3.4,94.7*,10.5,94.5*
C=C1CCN([C@@H](C)C(=O)NCc2ccc(Cl)cc2)S(=O)(=O)c2ccccc21,-8.5,-4.5,32.7,0.6,-2.1,-2.9,nt,nt,nt,nt
O=C1OC[C@@H]2CCCN2C(=O)[C@@H](CC(=O)N(CCO)Cc2ccccc2)C/C=C\C[C@H]1Cc1ccc(F)cc1,0.0,-5.3,nt,1.0,4.6,-3.3,nt,nt,nt,nt
CCN(C[C@H]1N[C@@](CC)(C(=O)OC)[C@H]2C(=O)N(Cc3ccccc3)C(=O)[C@@H]12)C(=O)Nc1ccc(OC)cc1,2.0,0.4,nt,-0.2,i,2.1,nt,nt,nt,nt
C=CCOc1c(CNc2ccc(C(=O)O)cc2)cccc1OCC,1.1,3.2,-89.0*,-1.7,-2.4,-8.7,4.7,95.4*,-1.7,97.8*
O=C1CCCCC1(c1ccccc1)c1ccccc1,nt,-12.0,nt,nt,nt,-5.0,nt,nt,nt,nt
CCN(CC(=O)Nc1ccccc1C(F)(F)F)C(=O)CCc1ccccc1,-2.1,-3.5,7.5,-0.1,-3.6,-3.8,nt,nt,nt,nt
SMILES,HDAC3 inh,ATG4B inh,AI-2 QS modul,A1 inh,LANA-H2B inh,HKDC1 inh,JMH597 growth,BB721 const-QS lum,BB721 growth,JMH597 AI-2 mod
CC(C)C[C@H]1CNC(=S)N1CC1CCN(CCCC2CCCC2)CC1,nt,nt,nt,nt,nt,-3.4,nt,nt,nt,nt
Cc1occc1C(=O)NNC(=O)Nc1ccc(Cl)c(Cl)c1,-0.7,-6.1,-86.3*,-0.6,1.3,15.4,15.8,93.4*,5.3,93.8*
CNc1nc(SCC(=O)Nc2ccc(Cl)c(Cl)c2)nc(N2CCOCC2)n1,-10.9,-4.7,?,0.5,-3.4,1.4,-13.0,-12.6,-22.1,-2.3
CC(=O)OCc1c(C(F)(F)F)nn(C)c1Sc1ccccc1,4.7,-7.5,4.7,-0.8,2.2,-1.3,nt,nt,nt,nt
Cc1ccc(OCC(=O)O/N=C(\N)c2cccnc2)cc1,0.6,-6.9,-84.1*,0.1,-9.3,-5.5,8.2,92.0*,12.9,94.7*
O=C(O)CCSC1CC(=O)N(c2ccccc2)C1=O (stereo not given),0.9,-0.1,11.2,-0.7,-6.4,-1.4,nt,nt,nt,nt
CC(C)=CC(=O)OCC(=O)Nc1cccc([N+](=O)[O-])c1,-1.2,-1.9,-89.4*,1.7,9.3,-10.5,11.4,94.8*,4.1,97.0*
N/C(=N\OC(=O)COc1ccc2ccccc2c1)c1cccnc1,8.2,-13.9,-90.3*,-0.3,0.6,-6.3,34.1,98.2*,-8.6,98.8*
